Results from ChEMBL document CHEMBL4020703, “Epigallocatechin-3-gallate inhibits bacterial virulence and invasion of host cells” (Bioorg Med Chem, 2017).
The source made the active and inactive calls. The calls are words filed in the database; no cut-off is given here.

Key:
[1] = test system: Salmonella enterica subsp. enterica serovar Typhimurium; test: Inhibition of SPI-1 T3SS in Salmonella typhimurium assessed as reduction in SPI-1 T3SS substrates by measuring SipB protein level at 5 to 100 uM after 4 hrs by Coomassie staining based SDS-PAGE method
How it was run: (§1)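 Overnight S. Typhimurium cultures were diluted 1:30 into LB (10 g/L NaCl) and grown 4 h with or without compound. Culture supernatant (1 mL) was precipitated overnight at 4 °C with TCA (10% final). Pellets were spun at 14,000 rpm for 30 min, acetone-washed, and dried. Proteins were resolved on 4–20% SDS-PAGE, Coomassie-stained, and imaged.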

[2] = test system: Salmonella enterica subsp. enterica serovar Typhimurium; test: Inhibition of SPI-1 T3SS in Salmonella typhimurium assessed as reduction in SPI-1 T3SS substrates by measuring FliD protein level at 5 to 100 uM after 4 hrs by Coomassie staining based SDS-PAGE method; how it was run: as §1
[3] = test system: Salmonella enterica subsp. enterica serovar Typhimurium; test: Inhibition of SPI-1 T3SS in Salmonella typhimurium assessed as reduction in SPI-1 T3SS substrates by measuring SopB protein level at 5 to 100 uM after 4 hrs by Coomassie staining based SDS-PAGE method; how it was run: as §1
Salmonella typhimurium [4] = test: Effect on growth of Salmonella typhimurium at 100 uM; conditions: salmonella enterica subsp. enterica serovar typhimurium
[5] = test system: Salmonella enterica subsp. enterica serovar Typhimurium; test: Inhibition of SPI-1 T3SS in Salmonella typhimurium assessed as reduction in SPI-1 T3SS substrates by measuring SipA protein level at 5 to 100 uM after 4 hrs by Coomassie staining based SDS-PAGE method; how it was run: as §1
[6] = test system: Salmonella enterica subsp. enterica serovar Typhimurium; test: Inhibition of SPI-1 T3SS in Salmonella typhimurium assessed as reduction in SPI-1 T3SS substrates by measuring SipC protein level at 5 to 100 uM after 4 hrs by Coomassie staining based SDS-PAGE method; how it was run: as §1
HeLa [7] = test: Inhibition of SPI-1 T3SS in Salmonella typhimurium infected in human HeLa cells assessed as reduction in bacterial invasion at 100 uM after 30 mins by flow cytometry; type: cell-based; conditions: Salmonella enterica subsp. enterica serovar Typhimurium
How it was run: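 Strain IR715 was pre-grown 4 h in LB (1/33 dilution) with compound or DMSO, then added to HeLa cells (DMEM/10% FBS) at MOI 10 with compound. Plates were spun 5 min at 1000×g, infected 30 min at 37 °C, then given gentamicin 100 ug/mL for 30 min. Cells were fixed, saponin-permeabilised, stained with anti-Salmonella serum plus AlexaFluor 488 secondary, and 30,000 cells counted. Values normalised to DMSO; triplicate.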

Salmonella typhimurium [8] = test: Effect on SopE2-CPG2-HA fusion protein expression expressed in Salmonella typhimurium using Glu-CyFur as substrate at 0.39 to 100 uM after 4 hrs by fluorescence assay; type: ADME; conditions: salmonella enterica subsp. enterica serovar typhimurium
How it was run: (§2)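 SopE2-CPG2-HA reporter strain grown overnight at 37 °C in LB (10 g/L NaCl) with 50 μg/mL ampicillin, diluted 1:30, then grown 4 h with compound or DMSO/H2O control (<1% of volume). Bacterial lysates were examined for reporter level.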

[9] = Inhibition of SPI-1 T3SS in Salmonella typhimurium expressing SopE2-CPG2-HA fusion protein assessed as reduction in type 3 protein secretion using Glu-CyFur as substrate after 4 hrs by fluorescence assay; parameters: species or system Salmonella enterica subsp. enterica serovar Typhimurium
How it was run: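 Reporter strain was grown 4 h at 37 °C with compound after a 1:30 dilution, and OD600 was checked. Culture supernatant was mixed with 50 mM Tris, 0.1 mM ZnCl2, pH 7.4, 0.1% Brij-97 and 10 μM Glu-CyFur. Fluorescence (ex 563/em 610 nm) was read kinetically for 2 h. Inhibition came from the rate versus DMSO/H2O control, and IC50 from an exponential decay fit.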

HeLa [10] = test: Inhibition of SPI-1 T3SS in Salmonella typhimurium infected in human HeLa cells assessed as reduction in bacterial invasion at 100 uM after 30 mins by immunofluorescence analysis; type: cell-based; conditions: Salmonella enterica subsp. enterica serovar Typhimurium
How it was run: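 HeLa cells on glass coverslips were infected and stained as for the flow protocol (MOI 10, 30 min, gentamicin chase, anti-Salmonella serum/AlexaFluor 488), with nuclei counterstained by TOPRO-3. Extracellular bacteria were imaged without permeabilisation or gentamicin.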

[11] = test system: Salmonella enterica subsp. enterica serovar Typhimurium; test: Inhibition of SPI-1 T3SS in Salmonella typhimurium assessed as reduction in SPI-1 T3SS substrates by measuring FliC protein level at 5 to 100 uM after 4 hrs by Coomassie staining based SDS-PAGE method; how it was run: as §1
Salmonella typhimurium [12] = test: Effect on SopE2-CPG2-HA fusion protein expression expressed in Salmonella typhimurium at 0.39 to 100 uM after 4 hrs by Western blot method; type: ADME; conditions: salmonella enterica subsp. enterica serovar typhimurium; how it was run: as §2
[13] = test system: Salmonella enterica subsp. enterica serovar Typhimurium; test: Inhibition of SPI-1 T3SS in Salmonella typhimurium assessed as reduction in SPI-1 T3SS substrates by measuring FliC protein level at 100 uM after 4 hrs by Coomassie staining based SDS-PAGE method; how it was run: as §1
[14] = test system: Salmonella enterica subsp. enterica serovar Typhimurium; test: Inhibition of SPI-1 T3SS in Salmonella typhimurium assessed as reduction in SPI-1 T3SS substrates by measuring SipC protein level at 100 uM after 4 hrs by Coomassie staining based SDS-PAGE method; how it was run: as §1
[15] = test system: Salmonella enterica subsp. enterica serovar Typhimurium; test: Inhibition of SPI-1 T3SS in Salmonella typhimurium assessed as reduction in SPI-1 T3SS substrates by measuring FliD protein level at 100 uM after 4 hrs by Coomassie staining based SDS-PAGE method; how it was run: as §1
[16] = test system: Salmonella enterica subsp. enterica serovar Typhimurium; test: Inhibition of SPI-1 T3SS in Salmonella typhimurium assessed as reduction in SPI-1 T3SS substrates by measuring SipB protein level at 100 uM after 4 hrs by Coomassie staining based SDS-PAGE method; how it was run: as §1
[17] = test system: Salmonella enterica subsp. enterica serovar Typhimurium; test: Inhibition of SPI-1 T3SS in Salmonella typhimurium assessed as reduction in SPI-1 T3SS substrates by measuring SopB protein level at 100 uM after 4 hrs by Coomassie staining based SDS-PAGE method; how it was run: as §1
[18] = test system: Salmonella enterica subsp. enterica serovar Typhimurium; test: Inhibition of SPI-1 T3SS in Salmonella typhimurium assessed as reduction in SPI-1 T3SS substrates by measuring SipA protein level at 100 uM after 4 hrs by Coomassie staining based SDS-PAGE method; how it was run: as §1

SMILES: O=C(O[C@@H]1Cc2c(O)cc(O)cc2O[C@@H]1c1cc(O)c(O)c(O)c1)c1cc(O)c(O)c(O)c1 [EPIGALOCATECHIN GALLATE]
- inhibition [1]: Dose-dependent effect
- inhibition [2]: Active
- inhibition [3]: Dose-dependent effect
- Activity (Salmonella typhimurium [4]): Non-Toxic
- inhibition [5]: Dose-dependent effect
- inhibition [6]: Dose-dependent effect
- inhibition (HeLa [7]): Active
- Activity (Salmonella typhimurium [8]): Non-Toxic
- IC50 [9]: 2150 nM
- inhibition (HeLa [10]): Active
- inhibition [11]: Active
- Activity (Salmonella typhimurium [12]): Non-Toxic

SMILES: O=c1cc(-c2ccccc2)oc2cc(O)cc(O)c12
- inhibition [13]: inactive
- inhibition [14]: inactive
- inhibition [15]: inactive
- inhibition [16]: inactive
- inhibition [17]: inactive
- inhibition [18]: inactive

SMILES: O=c1cc(-c2ccccc2)oc2cc(O)c(O)c(O)c12
- inhibition [1]: Active
- inhibition [2]: Active
- inhibition [3]: Active
- inhibition [5]: Active
- inhibition [6]: Active
- inhibition [11]: Active

SMILES: O=C(O[C@@H]1Cc2c(O)cc(O)cc2O[C@@H]1c1ccc(O)c(O)c1)c1cc(O)c(O)c(O)c1
- inhibition [1]: Dose-dependent effect
- inhibition [2]: Active
- inhibition [3]: Dose-dependent effect
- inhibition [5]: Dose-dependent effect
- inhibition [6]: Dose-dependent effect
- inhibition [11]: Active

SMILES: O=C(N/N=C/c1cc(Br)cc(Br)c1O)c1ccc([N+](=O)[O-])cc1
- inhibition [1]: Active
- inhibition [2]: Active
- inhibition [3]: Active
- inhibition [5]: Active
- inhibition [6]: Active
- inhibition [11]: Active
